Laboratory results taken from ChEMBL document CHEMBL4020742, “Design and optimization of purine derivatives as in vivo active PDE10A inhibitors” (Bioorg Med Chem, 2017).

Experiments:
[1] = molecular target: T1, cAMP and cAMP-inhibited cGMP 3',5'-cyclic phosphodiesterase 10A (Homo sapiens, UniProt Q9Y233); assay: Inhibition of recombinant human N-terminal GST-tagged PDE10A1 (2 to 789 residues) expressed in baculovirus infected Sf9 cells at 5 uM using fluorescein-labeled cAMP as substrate preincubated for 15 mins followed by substrate addition measured after 30 mins by IMAP fluorescence polarization assay relative to control
T1 sequence (Q9Y233 whole entry, the tested form may be a part): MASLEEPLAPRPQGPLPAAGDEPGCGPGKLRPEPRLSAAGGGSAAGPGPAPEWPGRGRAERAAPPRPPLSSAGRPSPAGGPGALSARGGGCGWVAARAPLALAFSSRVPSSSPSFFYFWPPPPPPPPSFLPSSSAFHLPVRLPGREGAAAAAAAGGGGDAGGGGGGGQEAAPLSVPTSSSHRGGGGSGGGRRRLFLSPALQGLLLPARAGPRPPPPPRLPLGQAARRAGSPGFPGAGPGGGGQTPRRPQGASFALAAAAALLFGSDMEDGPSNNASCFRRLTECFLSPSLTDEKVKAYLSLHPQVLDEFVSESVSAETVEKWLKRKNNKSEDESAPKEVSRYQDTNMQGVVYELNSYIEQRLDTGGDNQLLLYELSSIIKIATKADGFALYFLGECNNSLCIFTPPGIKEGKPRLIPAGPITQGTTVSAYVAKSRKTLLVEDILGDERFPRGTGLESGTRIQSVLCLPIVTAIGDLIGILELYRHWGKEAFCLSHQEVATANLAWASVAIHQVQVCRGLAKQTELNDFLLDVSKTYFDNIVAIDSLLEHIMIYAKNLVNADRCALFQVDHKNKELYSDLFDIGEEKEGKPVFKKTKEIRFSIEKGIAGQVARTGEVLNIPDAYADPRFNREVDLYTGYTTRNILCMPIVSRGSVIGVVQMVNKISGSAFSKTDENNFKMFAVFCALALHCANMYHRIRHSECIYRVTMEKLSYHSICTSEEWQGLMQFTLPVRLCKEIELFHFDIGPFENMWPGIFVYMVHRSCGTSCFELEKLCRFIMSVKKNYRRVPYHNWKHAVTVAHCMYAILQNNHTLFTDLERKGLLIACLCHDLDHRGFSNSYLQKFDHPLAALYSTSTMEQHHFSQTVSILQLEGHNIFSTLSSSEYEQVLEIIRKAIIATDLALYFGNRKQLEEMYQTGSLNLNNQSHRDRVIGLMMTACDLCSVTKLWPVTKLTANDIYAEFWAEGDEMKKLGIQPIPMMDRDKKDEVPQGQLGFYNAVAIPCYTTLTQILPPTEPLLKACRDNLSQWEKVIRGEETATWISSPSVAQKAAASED
Outline: (§1)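 Recombinant PDE4A1A, PDE2A1 or PDE10A1 was incubated with compound (1% DMSO, duplicate) for 15 min at RT. Fluorescein-cAMP was then added for 30 min at RT, and the reaction was stopped with IMAP binding reagent (1 h, dark). FP was read at Ex485/Em535. Inhibition was set against no-enzyme and DMSO controls. IC50 came from a four-parameter logistic fit; values are the mean of at least two measurements.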

[2] = molecular target: T1, cAMP and cAMP-inhibited cGMP 3',5'-cyclic phosphodiesterase 10A; assay: Inhibition of recombinant human N-terminal GST-tagged PDE10A1 (2 to 789 residues) expressed in baculovirus infected Sf9 cells using fluorescein-labeled cAMP as substrate preincubated for 15 mins followed by substrate addition measured after 30 mins by IMAP fluorescence polarization assay; outline: as §1

Row | Structure (SMILES) | inhibition [1] | IC50 [2]
1 | Cc1nc2c(N3CCOCC3)nccn2c1NCc1ccccc1-c1ccccc1Cl | 87% | 
2 | Cc1nc2c(N3CCOCC3)nccn2c1NCc1ccc(-c2ccc3ccccc3c2)cc1 | 54% | 
3 | Cc1nc2c(N3CCOCC3)ncnc2n1Cc1ccc(-c2cnc3[nH]ncc3c2)cc1 | 98% | 0.06 µM
4 | c1ccc(CCn2cnc3c(N4CCOCC4)ncnc32)cc1 | 13% | 
5 | COc1ccc(-c2ccc(Cn3c(C)nc4c(N5CCOCC5)ncnc43)cc2)cc1 | 94% | 0.062 µM
6 | Cc1nc2c(N3CCOCC3)nccn2c1NCc1ccc(-c2ccccc2)cc1 | 55% | 
7 | Cc1nc2c(N3CCOCC3)ncnc2n1Cc1ccc(-c2cccnc2)cc1 | 97% | 0.061 µM
8 | COc1ccc(CCNc2c(C)nc3c(N4CCOCC4)nccn23)cc1-c1ccccc1 | 80% | 
9 | Cc1nc2c(N3CCOCC3)nccn2c1NCc1ccc(-c2cnn(C)c2)cc1 | 88% | 
10 | O=C(Cn1cnc2c(N3CCOCC3)ncnc21)c1ccccc1 | 11% | 
11 | COc1ccc(CCNc2c(C)nc3c(N4CCOCC4)nccn23)cc1OC | 83% | 
12 | Cc1nc2c(N3CCOCC3)nccn2c1NCc1ccccc1-c1ccccc1 | 75% | 
13 | CCc1nc2c(N3CCOCC3)ncnc2n1Cc1ccc(-c2ccccc2)cc1 | 97% | 0.168 µM
14 | COc1ccc(-c2ccccc2CNc2c(C)nc3c(N4CCOCC4)nccn23)cc1OC | 51% | 
15 | Cc1nc2c(N3CCOCC3)nccn2c1NCc1ccccc1-c1cnn(C)c1 | 64% | 
16 | Cc1nc2c(N3CCOCC3)nccn2c1NCc1ccc(-c2ccc(C(C)(C)C)cc2)cc1 | 38% | 
17 | Cc1nc2c(N3CCOCC3)ncnc2n1Cc1ccc(-c2cccc(Cl)c2)cc1 | 93% | 0.258 µM
18 | Cc1nc2c(N3CCOCC3)ncnc2n1Cc1ccc(C(=O)Nc2ccccc2)cc1 | 96% | 0.13 µM
19 | Cc1nc2c(N3CCOCC3)ncnc2n1Cc1ccc(-c2ccncc2)cc1 | 96% | 0.116 µM
20 | COc1ccc(-c2ccc(CNc3c(C)nc4c(N5CCOCC5)nccn34)cc2)cc1 | 87% | 
21 | COc1ccc(CCNc2c(C)nc3c(N4CCOCC4)nccn23)c(-c2ccccc2)c1 | 93% | 0.336 µM

Row | Structure (SMILES) | inhibition [1] | IC50 [2]
22 | Cc1nc2c(N3CCOCC3)nccn2c1NC(=O)Cc1ccc2ccccc2c1 | 24% | 
23 | Cc1noc(C)c1-c1ccc(CNc2c(C)nc3c(N4CCOCC4)nccn23)cc1 | 90% | 0.518 µM
24 | Cc1nc2c(N3CCOCC3)ncnc2n1Cc1ccc(-c2ccc(Cl)cc2)cc1 | 91% | 0.168 µM
25 | COc1ccc(CCNc2c(C)nc3c(N4CCOCC4)nccn23)cc1Br | 81% | 
26 | COc1ccc(CC(=O)Nc2c(C)nc3c(N4CCOCC4)nccn23)cc1OC | 50% | 
27 | Cc1nc2c(N3CCOCC3)nccn2c1NCc1ccccc1-c1ccncc1 | 70% | 
28 | c1ccc(-c2ccc(Cn3cnc4c(N5CCOCC5)ncnc43)cc2)cc1 | 94% | 0.103 µM
29 | Cc1nc2c(N3CCOCC3)nccn2c1NCc1ccccc1Br | 73% | 
30 | COc1ccc(CCNc2c(C)nc3c(N4CCOCC4)nccn23)c(Br)c1 | 92% | 0.243 µM
31 | Cc1nc2c(N3CCOCC3)ncnc2n1Cc1ccc(-c2ccccc2)cc1 | 99% | 0.113 to 0.118 µM
32 | c1ccc(Cn2cnc3c(N4CCOCC4)ncnc32)cc1 | 66% | 
33 | Cc1nc2c(N3CCOCC3)nccn2c1NCCc1c(Cl)cccc1Cl | 98% | 0.447 µM
34 | COc1cccc(CCn2cnc3c(N4CCOCC4)ncnc32)c1 | 20% | 
35 | COc1cc(Cn2cnc3c(N4CCOCC4)ncnc32)cc(OC)c1 | 85% | 
36 | Cc1noc(C)c1-c1ccc(Cn2c(C)nc3c(N4CCOCC4)ncnc32)cc1 | 96% | 0.119 µM
37 | Cc1nc2c(N3CCOCC3)nccn2c1NCCc1ccc2ccccc2c1 | 78% | 
38 | Cc1ccc(-c2ccc(CNc3c(C)nc4c(N5CCOCC5)nccn34)cc2)cc1 | 74% | 
39 | Cc1nc2c(N3CCOCC3)nccn2c1NC(=O)Cc1c(Cl)cccc1Cl | 47% | 
40 | Cc1nc2c(N3CCOCC3)ncnc2n1Cc1ccc(Br)cc1 | 93% | 0.327 µM
41 | Cc1nc2c(N3CCOCC3)nccn2c1NCc1ccccc1-c1ccc2ccccc2c1 | 63% | 
42 | COc1ccc(-c2ccccc2CNc2c(C)nc3c(N4CCOCC4)nccn23)cc1 | 60% | 

Row | Structure (SMILES) | inhibition [1] | IC50 [2]
43 | Brc1ccc(Cn2cnc3c(N4CCOCC4)ncnc32)cc1 | 90% | 0.53 µM
44 | CCOC(=O)c1ccc(Cn2c(C)nc3c(N4CCOCC4)ncnc32)cc1 | 90% | 
45 | Cc1nc2c(N3CCOCC3)nccn2c1NCc1ccc(-c2ccncc2)cc1 | 91% | 0.391 µM
46 | Cc1nc2c(N3CCOCC3)nccn2c1NCc1ccc(-c2cncnc2)cc1 | 79% | 
47 | Cc1nc2c(N3CCOCC3)nccn2c1NCCc1ccc2c(c1)OCO2 | 82% | 
48 | Cc1nc2c(N3CCOCC3)nccn2c1NCCc1ccccc1 | 74% | 
49 | Cc1nc2c(N3CCOCC3)nccn2c1NCc1ccccc1-c1cccnc1 | 76% | 
50 | Cc1noc(C)c1-c1ccccc1CNc1c(C)nc2c(N3CCOCC3)nccn12 | 68% | 
51 | Cc1ccc(-c2ccccc2CNc2c(C)nc3c(N4CCOCC4)nccn23)cc1 | 57% | 
52 | Cc1nc2c(N3CCOCC3)nccn2c1NCc1ccccc1-c1ccc(C(C)(C)C)cc1 | 39% | 
53 | Cc1nc2c(N3CCOCC3)nccn2c1NCc1ccc(Br)cc1 | 77% | 
54 | Cc1nc2c(N3CCOCC3)ncnc2n1Cc1ccccc1Br | 87% | 
55 | c1ccc2cc(Cn3cnc4c(N5CCOCC5)ncnc43)ccc2c1 | 100% | 0.107 µM
56 | Cc1nc2c(N3CCOCC3)nccn2c1NC(=O)Cc1ccc2c(c1)OCO2 | 44% | 
57 | Cc1nc2c(N3CCOCC3)nccn2c1NCc1ccc(-c2ccccc2Cl)cc1 | 77% | 
58 | Clc1cccc(Cl)c1Cn1cnc2c(N3CCOCC3)ncnc21 | 70% | 
59 | Cc1nc2c(N3CCOCC3)nccn2c1NCc1ccccc1-c1cncnc1 | 61% | 
60 | Cc1nc2c(N3CCOCC3)nccn2c1NCc1ccc(-c2cccnc2)cc1 | 90% | 0.529 µM
61 | Cc1nc2c(N3CCOCC3)nccn2c1NC(=O)Cc1ccccc1 | 51% | 
